Measurements: ChEMBL document CHEMBL3351538, “Complete stereochemistry and preliminary structure-activity relationship of rakicidin A, a hypoxia-selective cytotoxin from Micromonospora sp” (J Nat Prod, 2014)

What was measured:
[1] = Cytotoxicity against human PANC1 cells under hypoxic condition […] by crystal violet method; assay type: functional, cell-based; settings: PANC-1
Procedure, shortened: (§1)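 HCT-8 or PANC-1 cells seeded at 2 × 10^4 per well in duplicate plates and preincubated 24 h to adhere. Serially diluted samples added, then cultures held 2 d either normoxic (5% CO2) or hypoxic (1% O2, modular chamber with oxygen indicator). Viability read by crystal violet staining under normoxic conditions.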

[2] = Cytotoxicity against human HCT8 cells under normoxic condition after 2 days by crystal violet method; settings: HCT-8, 2 d
HCT-8 = assay: Selectivity index, ratio of IC50 for human HCT8 cells under normoxic condition to IC50 for human HCT8 cells under hypoxic condition; assay type: functional
[3] = Cytotoxicity against human PANC1 cells under normoxic condition after 2 days by crystal violet method; settings: PANC-1, 2 d
PANC-1 = assay: Selectivity index, ratio of IC50 for human PANC1 cells under normoxic condition to IC50 for human PANC1 cells under hypoxic condition; assay type: functional
[4] = Cytotoxicity against human HCT8 cells under hypoxic condition […] by crystal violet method; assay type: functional, cell-based; settings: HCT-8; procedure, shortened: as §1

Row | SMILES | IC50 [1] [µM] | IC50 [2] [µM] | Ratio IC50 (HCT-8) | IC50 [3] [µM] | Ratio IC50 (PANC-1) | IC50 [4] [µM]
1 | COc1cccc2c1C(=O)c1c(O)c3c(c(O)c1C2=O)C[C@@](O)(C(=O)CO)C[C@@H]3O[C@H]1C[C@H](N)[C@H](O)[C@H](C)O1 [DOXORUBICIN] | 5.4 | 2.4 | 0.12 | 1.1 | 0.21 | 19.6
2 | C=C1/C=C/C(=O)N(C)CC(=O)N[C@H]([C@@H](O)C(N)=O)C(=O)O[C@@H]([C@H](C)CCCCCCCCCCCCCC(C)C)[C@H](C)C(=O)N1 | 4.7 | 9.4 | 5.2 | 17.9 | 3.8 | 1.8
3 | CC(C)CCCCCCCCCCC[C@@H](C)[C@@H]1OC(=O)[C@@H]([C@@H](O)C(N)=O)NC(=O)CN(C)C(=O)CCC(C)NC(=O)[C@H]1C (stereo not given in full) | 75.4 | 27.7 | 4.3 | 19.3 | 0.26 | 6.5
4 | C=C1/C=C/C(=O)N(C)CC(=O)NC(C(O)C(N)=O)C(=O)OC(C(C)CCCCCCCCCCCCC(C)C)C(C)C(=O)N1 (stereo not given) | 0.71 | 2.1 | 10 | 3.1 | 4.3 | 0.21
5 | CC(C)CCCCCCCCCCC[C@@H](C)[C@H](O)[C@H](C)C(=O)NC(C)CCC(=O)N(C)CC(=O)N[C@@H](C(=O)O)[C@@H](O)C(N)=O (stereo not given in full) | > 80 | 33.9 | 0.54 | 27.4 |  | 63.4
6 | C=C1/C=C/C(=O)N(C)CC(=O)N[C@H]([C@@H](O)C(N)=O)C(=O)O[C@@H]([C@H](C)CCCCCCCCCCCC(C)C)[C@H](C)C(=O)N1 | 0.37 | 3.9 | 12.8 | 2.3 | 6.3 | 0.3
